Measured values pooled from the literature.
Protocols differ between the studies behind these lines.

Compound	target or system	assay	system	setting	endpoint	value
N#C[C@@]12C[C@@H]1[C@@H](n1cnc3c(N[C@@H](C4CCC4)C4CC4)nc(I)nc31)[C@H](O)[C@@H]2O	–	–	male Wistar rat, plasma	oral, 1 mg/kg	half-life	2.2 h
CC(=Nc1ccc(N=Cc2cnccn2)cc1)N(C)C	–	–	male Sprague-Dawley rat, plasma	intravenous, 20 mg/kg	half-life	1.53 h
CC1=C(C(=O)OC(C)C)C(c2cccc(O)c2)NC(=S)N1 (stereo not shown)	MCF-10A	cell growth or viability, MTT	–	50 µM, 96 h	viability	93%
O=C(C=Cc1ccccc1)Nc1cc(-c2ccnc(N3CCC(O)CC3)c2)ccn1	–	–	female Sprague-Dawley rat, plasma	intravenous, 5 mg/kg	half-life	0.47 h
CC1=C(C(=O)OC(C)C)C(c2cccc(O)c2)NC(=O)N1 (stereo not shown)	MCF-10A	cell growth or viability, MTT	–	50 µM, 96 h	viability	87%
CC1(CN)CCN(c2cnc3c(Sc4ccncc4Cl)n[nH]c3n2)CC1	–	–	male Sprague-Dawley rat, plasma	oral, 10 mg/kg	half-life	2.47 h
Nc1ccc(/C=C/C(=O)NCc2cc3cc(-c4ccc(C(=O)N5CCC(F)(F)CC5)cc4)cc(-c4ccc(F)cc4)c3o2)cn1	–	–	rat, plasma	intravenous, 1 mg/kg	half-life	5.61 h
COc1cc(C2NC(=O)NC(C)=C2C(=O)OC(C)C)ccc1OCc1ccccc1 (stereo not shown)	MCF-10A	cell growth or viability, MTT	–	50 µM, 96 h	viability	91%
O=C(c1ccc(OCCN2CCCCC2)cc1)c1c(-c2ccc(O)cc2)sc2cc(O)ccc12	Broad substrate specificity ATP-binding cassette transporter ABCG2 (ABCG2, Homo sapiens, UniProt Q9UNQ0)	transporter uptake, inhibitor	Sf9	10 µM, pH 7, cell membranes	inhibition	~50%
COc1cccc2c1C(=O)c1c(O)c3c(c(O)c1C2=O)C[C@@](O)(C(=O)CO)C[C@@H]3O[C@H]1C[C@H](N)[C@H](O)[C@H](C)O1	K562	cell growth or viability, MTT	–	100 µg/mL	viability	23.9%
O=C1CC[C@H](N2Cc3cc(N4CCN(CC5CCN(c6ccc([C@@H]7c8ccc(O)cc8CC[C@@H]7c7ccccc7)cc6)CC5)CC4)ccc3C2=O)C(=O)N1	–	–	female Sprague-Dawley rat, plasma	oral, 20 mg/kg, fasted	half-life	5.24 h
C/C(=N\c1ccc(O)cc1)c1cc2ccccc2n1C	–	–	male Sprague-Dawley rat, plasma	intravenous, 5 mg/kg, 5 min, single dose	concentration	173 ng/mL
COc1cc(C2NC(=O)NC(C)=C2C(=O)OC(C)C)cc(OC)c1OC (stereo not shown)	MCF-10A	cell growth or viability, MTT	–	50 µM, 96 h	viability	92%
